Test results as given in ChEMBL document CHEMBL4364284, “Design, Synthesis, and Efficacy Testing of Nitroethylene- and 7-Nitrobenzoxadiazol-Based Flavodoxin Inhibitors against Helicobacter pylori Drug-Resistant Clinical Strains and in Helicobacter pylori-Infected Mice” (J Med Chem, 2019).
≈ marks a conversion by molar mass, not a printed value. Calls of active or inactive are those of the source. The rule behind the calls is not given here.

Assays:
[1] = Therapeutic index, ratio of MCC50 for human HeLa cells to MIC for inhibition of flavodoxin in rifampicin-resistant Helicobacter pylori isolate 5 assessed as reduction in bacterial growth; format: toxicity; conditions: read-out: TI
Outline: (§1)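 TI is MCC50/MIC. For MCC50, HeLa cells (30 000/well, DMEM with 10% FBS) were exposed to compound at 25–1000 μM final. Viability by XTT at 450/650 nm; MCC50 is the concentration giving 50% lysis from viability curves. Run twice in triplicate.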

[2] = target: T1, Flavodoxin (Helicobacter pylori (strain ATCC 700392 / 26695) (Campylobacter pylori)) (UniProt O25776); test: Inhibition of flavodoxin in Helicobacter pylori SS1 assessed as reduction in bacterial growth measured after 48 hrs by resazurin staining-based microdilution method
T1 sequence (whole entry): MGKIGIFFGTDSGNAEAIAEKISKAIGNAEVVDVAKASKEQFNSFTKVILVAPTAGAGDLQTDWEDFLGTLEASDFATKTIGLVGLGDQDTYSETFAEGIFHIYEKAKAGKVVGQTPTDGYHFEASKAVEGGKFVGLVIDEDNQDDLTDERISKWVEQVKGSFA
Outline: (§2)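 Broth microdilution in brain heart infusion with 4% FBS. Inoculum diluted to OD600 0.01. Two-fold dilutions from a DMSO stock cover 64–0.031 μg/mL, with DMSO ≤1% v/v. Incubated 48 h at 37 °C under microaerophilic conditions. MIC is the lowest concentration giving complete growth inhibition, read by resazurin colour change and confirmed by spotting on blood agar. Run twice in triplicate.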

[3] = Therapeutic index, ratio of MCC50 for human HeLa cells to MIC for inhibition of flavodoxin in Helicobacter pylori ATCC 700392 26695 assessed as reduction in bacterial growth; format: toxicity; conditions: HeLa cells versus Helicobacter pylori ATCC 700392 26695, read-out: TI; outline: as §1
[4] = Therapeutic index, ratio of MCC50 for human HeLa cells to MIC for inhibition of flavodoxin in metronidazole-resistant Helicobacter pylori isolate 2 assessed as reduction in bacterial growth; format: toxicity; conditions: read-out: TI; outline: as §1
[5] = Therapeutic index, ratio of MCC50 for human HeLa cells to MIC for inhibition of flavodoxin in Mnz-resistant Helicobacter pylori NCTC 11637 ATCC 43504 assessed as reduction in bacterial growth; format: toxicity; conditions: read-out: TI; outline: as §1
[6] = Cytotoxicity against human HeLa cells assessed as reduction in cell viability by XTT assay; format: cell-based; conditions: read-out: MCC50
Outline: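 HeLa cells grown in DMEM with 10% FBS, penicillin and streptomycin at 37 °C, 5% CO2; 30 000 cells/well. XTT viability read at 450 and 650 nm. MCC50 (50% lysis) came from viability-versus-concentration curves. Two experiments, each in triplicate.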

[7] = target: T1, Flavodoxin (Helicobacter pylori (strain ATCC 700392 / 26695) (Campylobacter pylori)); test: Inhibition of flavodoxin in Mnz-resistant Helicobacter pylori NCTC 11637 ATCC 43504 assessed as reduction in bacterial growth measured after 48 hrs by resazurin staining-based microdilution method; conditions: Helicobacter pylori NCTC 11637 = CCUG 17874 = ATCC 43504; outline: as §2
[8] = Therapeutic index, ratio of MCC50 for human HeLa cells to MIC for inhibition of flavodoxin in metronidazole-resistant Helicobacter pylori isolate 3 assessed as reduction in bacterial growth; format: toxicity; conditions: read-out: TI; outline: as §1
[9] = Therapeutic index, ratio of MCC50 for human HeLa cells to MIC for inhibition of flavodoxin in clarithromycin/metronidazole-resistant Helicobacter pylori isolate 6 assessed as reduction in bacterial growth; format: toxicity; conditions: read-out: TI; outline: as §1
[10] = Therapeutic index, ratio of MCC50 for human HeLa cells to MIC for inhibition of flavodoxin in Helicobacter pylori SS1 assessed as reduction in bacterial growth; format: toxicity; conditions: HeLa cells versus Helicobacter pylori SS1, read-out: TI; outline: as §1
[11] = target: T1, Flavodoxin (Helicobacter pylori (strain ATCC 700392 / 26695) (Campylobacter pylori)); test: Inhibition of flavodoxin in Helicobacter pylori ATCC 700392 26695 assessed as reduction in bacterial growth measured after 48 hrs by resazurin staining-based microdilution method; conditions: Helicobacter pylori 26695; outline: as §2
[12] = Therapeutic index, ratio of MCC50 for human HeLa cells to MIC for inhibition of flavodoxin in clarithromycin/metronidazole-resistant Helicobacter pylori isolate 4 assessed as reduction in bacterial growth; format: toxicity; conditions: read-out: TI; outline: as §1
Staphylococcus aureus = test: Effect on growth of Staphylococcus aureus ATCC 1228 after 48 hrs by resazurin-dye based microdilution assay; format: organism-based
[13] = target: T1, Flavodoxin (Helicobacter pylori (strain ATCC 700392 / 26695) (Campylobacter pylori)); test: Binding affinity to Helicobacter pylori flavodoxin by thermal upshift assay
[14] = Therapeutic index, ratio of MCC50 for human HeLa cells to MIC for inhibition of flavodoxin in metronidazole-resistant Helicobacter pylori isolate 1 assessed as reduction in bacterial growth; format: toxicity; conditions: read-out: TI; outline: as §1
[15] = target: T1, Flavodoxin (Helicobacter pylori (strain ATCC 700392 / 26695) (Campylobacter pylori)); test: Binding affinity to Helicobacter pylori flavodoxin by isothermal titration calorimetric method
Escherichia coli = test: Effect on growth of Escherichia coli DH5[alpha] after 48 hrs by resazurin-dye based microdilution assay; format: organism-based

SMILES	selectivity ratio [1]	MIC [2]	selectivity ratio [3]	selectivity ratio [4]	selectivity ratio [5]	CC50 [6]	MIC [7]	selectivity ratio [8]	selectivity ratio [9]	selectivity ratio [10]	MIC [11]	selectivity ratio [12]	Activity (Staphylococcus aureus)	Activity [13]	selectivity ratio [14]	Activity [15]	Activity (Escherichia coli)
O=[N+]([O-])CCc1ccccc1	4.7	212 µM (≈ 32 µg/mL)	> 9.4	4.7	> 4.7	> 1 mM	212 µM (≈ 32 µg/mL)	4.7	4.7	> 4.7	106 µM (≈ 16 µg/mL)	605	Non-Toxic	Active	4.7	Active	Non-Toxic
Cc1ncc([N+](=O)[O-])n1CCO [METRONIDAZOLE]	–	2.9 µM (≈ 0.496 µg/mL)	> 83	–	> 5.3	> 1 mM	187 µM (≈ 32 µg/mL)	–	–	> 345	12 µM (≈ 2.05 µg/mL)	–	Non-Toxic	Active	–	Active	Non-Toxic
Cc1ncc(N)n1CCO	–	> 453 µM	> 2.2	–	> 4.4	> 1 mM	227 µM (≈ 32 µg/mL)	–	–	–	453 µM (≈ 64 µg/mL)	–	Non-Toxic	Active	–	Active	Non-Toxic
COc1ccc(CS(=O)(=O)c2ccc(N)c3nonc23)cc1	10	100 µM (≈ 31.9 µg/mL)	> 10	10	> 10	> 1 mM	100 µM (≈ 31.9 µg/mL)	20	10	> 10	100 µM (≈ 31.9 µg/mL)	20	Non-Toxic	Active	10	Active	Non-Toxic
O/N=C/Cc1cc(C(F)(F)F)cc(C(F)(F)F)c1	4.2	236 µM (≈ 64 µg/mL)	> 4.2	4.2	> 8.5	> 0.5 mM	59 µM (≈ 16 µg/mL)	4.2	4.2	> 2.1	118 µM (≈ 32 µg/mL)	34	Non-Toxic	Active	4.2	Active	Non-Toxic
COc1ccc(C[S+]([O-])c2ccc([N+](=O)[O-])c3nonc23)cc1 (stereo unspecified)	–	12 µM (≈ 4 µg/mL)	30	–	30	0.179 mM	6 µM (≈ 2 µg/mL)	–	–	15	6 µM (≈ 2 µg/mL)	–	Non-Toxic	Active	–	Active	Non-Toxic
ONCCc1ccccc1	–	> 233 µM	–	–	–	> 1 mM	> 233 µM	–	–	–	> 233 µM	–	Non-Toxic	Active	–	Active	Non-Toxic
O=[N+]([O-])C1=Cc2cc(Cl)cc(Cl)c2OC1c1ccc(F)cc1 (stereo unspecified)	–	0.37 µM (≈ 0.126 µg/mL)	–	–	–	–	0.37 µM (≈ 0.126 µg/mL)	–	–	–	0.37 µM (≈ 0.126 µg/mL)	–	–	Active	–	Active	–
